From ChEMBL document CHEMBL2146379, “Antimetastatic effect of sulfamate carbonic anhydrase IX inhibitors in breast carcinoma xenografts” (J Med Chem, 2012)
The source made the active and inactive calls. The calls are words filed in the database; no cut-off is given here.

How the values were obtained:
RT-112 = assay: Antimetastatic activity against CA9 deficient human RT112 cells assessed as inhibition of cell migration under anoxic condition at 33 uM after 24 hrs by scratch-wound assay; type: functional, cell-based
Outline: (§1)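 Scratch-wound migration in confluent monolayers of RPMI 1640/10% FCS/2 mM glutamine-grown cells (eGFP-tagged MDA-MB-231, WRO, FTC-133; untagged RT112, HCT116). Incubation 24 h in normoxia or anoxia with DMSO or inhibitor at increasing concentrations (3.3, 10, 33 μM tested). Wound closure imaged by fluorescence. n = 3 per concentration per cell line; mean ± SEM, Student's t test.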

MDA-MB-231 [1] = assay: Cytotoxicity against EGFP tagged human MDA-MB-231 cells expressing CA9 at 100 uM; type: functional, cell-based
MDA-MB-231 [2] = assay: Antimetastatic activity against EGFP tagged human MDA-MB-231 cells expressing CA9 assessed as inhibition of cell spreading under anoxic condition at 33 uM after 60 mins by phalloidin staining; type: functional, cell-based
Mus musculus [3] = assay: Toxicity in nu/nu CBA mouse xenografted with EGFP tagged human MDA-MB-231 cells expressing CA9 assessed as signs of intolerance at 10 mg/kg, ip administered 5 days on 2 days off; type: organism-based; parameters: dose 10 mg/kg, route intraperitoneal; conditions: in vivo
Outline: (§2)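 Female nu/nu CBA mice, 10−12 weeks old, 8 per group, injected orthotopically into the fourth inguinal nipple with eGFP-MDA-MB-231 cells (5 × 10⁷ cells/mL in 1:1 serum-free RPMI/Matrigel). From 150 mm³ tumors, dosed 10 mg/kg ip daily (saline, 4% DMSO), 5 days on/2 off. Callipers 3×/week; health checked daily; body weight tracked. Culled at 1000 mm³; lung metastasis by ex vivo clonogenic assay.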

MDA-MB-231 [4] = assay: Antimetastatic activity against EGFP tagged human MDA-MB-231 cells expressing CA9 assessed as inhibition of cell migration under anoxic condition at 10 uM after 24 hrs by scratch-wound assay; type: functional; conditions: MDA-MB-231, 24 h; outline: as §1
[5] = Antimetastatic activity against EGFP tagged human WRO cells expressing CA9 assessed as inhibition of cell migration under anoxic condition at 100 uM after 24 hrs by scratch-wound assay; type: functional
HCT-116 [6] = assay: Antimetastatic activity against human HCT116 cells assessed as stimulation of cell migration under anoxic condition at 33 uM after 24 hrs by scratch-wound assay; type: functional; outline: as §1
MDA-MB-231 [7] = assay: Antimetastatic activity against EGFP tagged human MDA-MB-231 cells expressing CA9 assessed as inhibition of cell migration under anoxic condition at 3.3 uM after 24 hrs by scratch-wound assay; type: functional; conditions: MDA-MB-231, 24 h; outline: as §1
HCT-116 [8] = assay: Antimetastatic activity against human HCT116 cells xenografted in mouse assessed as inhibition of lung metastasis; type: functional
MDA-MB-231 [9] = assay: Antimetastatic activity against EGFP tagged human MDA-MB-231 cells expressing CA9 assessed as inhibition of cell migration under anoxic condition at 33 uM after 24 hrs by scratch-wound assay; type: functional; conditions: MDA-MB-231, 24 h; outline: as §1
MDA-MB-231 [10] = assay: Antitumor activity against EGFP tagged human MDA-MB-231 cells expressing CA9 xenografted in nu/nu CBA mouse assessed as tumor growth inhibition at 10 mg/kg, ip administered 5 days on 2 days off; type: functional, organism-based; parameters: dose 10 mg/kg; outline: as §2
MDA-MB-231 [11] = assay: Antimetastatic activity against EGFP tagged human MDA-MB-231 cells expressing CA9 assessed as inhibition of cell spreading under normoxic condition at 33 uM after 60 mins by phalloidin staining; type: functional, cell-based
MDA-MB-231 [12] = assay: Antimetastatic activity against EGFP tagged human MDA-MB-231 cells expressing CA9 xenografted in nu/nu CBA mouse tumor assessed as reduction in metastasic burden in lungs at 10 mg/kg, ip, administered 5 days on 2 days off measured on day 10 by clonogenic assay; type: functional, organism-based; parameters: dose 10 mg/kg; outline: as §2
FTC-133 = assay: Antimetastatic activity against EGFP tagged human FTC-133 cells expressing CA9 assessed as inhibition of cell migration under anoxic condition at 33 uM after 24 hrs by scratch-wound assay; type: functional, cell-based; outline: as §1
Mus musculus [13] = assay: Toxicity in nu/nu CBA mouse xenografted with EGFP tagged human MDA-MB-231 cells expressing CA9 assessed as change in body weight at 10 mg/kg, ip administered 5 days on 2 days off; type: organism-based; parameters: dose 10 mg/kg, route intraperitoneal; conditions: in vivo; outline: as §2
MDA-MB-231 [14] = assay: Antimetastatic activity against EGFP tagged human MDA-MB-231 cells expressing CA9 assessed as inhibition of cell migration under anoxic condition after 24 hrs by scratch-wound assay; type: functional, cell-based; outline: as §1
MDA-MB-231 [15] = assay: Antimetastatic activity against EGFP tagged human MDA-MB-231 cells expressing CA9 assessed as inhibition of cell migration under normoxic condition after 24 hrs by scratch-wound assay; type: functional, cell-based; outline: as §1
Carbonic anhydrase 9 = Carbonic anhydrase 9 (Homo sapiens, UniProt Q16790); assay: Inhibition of human recombinant transmembrane CA9 preincubated for 15 mins by stopped-flow CO2 hydration method
Outline: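 Stopped-flow CO₂ hydration with in-house recombinant human CA, CO₂ 1.7−17 mM. Inhibitor diluted in water from 0.1 mM stock down to 0.01 nM, preincubated with enzyme 15 min at room temperature. Initial velocity from ≥6 traces of the first 5−10% of reaction, uncatalyzed rate subtracted.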

Cc1cc(C)cc(NC(=O)Nc2ccc(OS(N)(=O)=O)cc2)c1
inhibition (RT-112): inactive | Activity (MDA-MB-231 [1]): Active | inhibition (MDA-MB-231 [2]): Active | Activity (Mus musculus [3]): Non-toxic | inhibition at 10 µM (MDA-MB-231 [4]): 21% | inhibition at 100 µM [5]: 41% | Activity (HCT-116 [6]): 44% | inhibition at 3.3 µM (MDA-MB-231 [7]): 5% | inhibition (HCT-116 [8]): inactive | inhibition at 33 µM (MDA-MB-231 [9]): 50% | growth inhibition (GI) (MDA-MB-231 [10]): inactive | inhibition (MDA-MB-231 [11]): inactive | Activity (MDA-MB-231 [12]): Active | inhibition (FTC-133): Active | Activity (Mus musculus [13]): Non-toxic

NS(=O)(=O)Oc1ccc(NC(=O)Nc2ccc(F)cc2)cc1
inhibition (MDA-MB-231 [14]): Active | inhibition (MDA-MB-231 [15]): Active

NS(=O)(=O)Oc1ccc(NC(=O)Nc2c(F)c(F)c(F)c(F)c2F)cc1
inhibition at 33 µM (MDA-MB-231 [9]): 32%

NS(=O)(=O)Oc1ccc(NC(=S)Nc2ccc(-c3c4ccc(=O)cc-4oc4cc(O)ccc34)c(C(=O)O)c2)cc1
inhibition (MDA-MB-231 [14]): inactive

CN(C)c1ccc(NC(=O)Nc2ccc(OS(N)(=O)=O)cc2)cc1
Ki (Carbonic anhydrase 9): 9 nM | inhibition (MDA-MB-231 [14]): inactive

NS(=O)(=O)Oc1ccc(NC(=O)Nc2ccc(Oc3ccccc3)cc2)cc1
inhibition at 33 µM (MDA-MB-231 [9]): 49%

NS(=O)(=O)Oc1ccc(NC(=O)Nc2ccc([N+](=O)[O-])cc2)cc1
inhibition (MDA-MB-231 [14]): Active | inhibition (MDA-MB-231 [15]): Active

NS(=O)(=O)Oc1ccc(-[n+]2c(-c3ccccc3)cc(-c3ccccc3)cc2-c2ccccc2)cc1
Ki (Carbonic anhydrase 9): 14 nM | inhibition (MDA-MB-231 [14]): inactive

NS(=O)(=O)Oc1ccc(NC(=O)Nc2ccc(Cl)cc2)cc1
inhibition (MDA-MB-231 [14]): Active | inhibition (MDA-MB-231 [15]): Active

COc1ccc(NC(=O)Nc2ccc(OS(N)(=O)=O)cc2)cc1
inhibition (MDA-MB-231 [14]): inactive
